Experimental data published in ChEMBL document CHEMBL1938394, “Time-dependent slowly-reversible inhibition of monoamine oxidase A by N-substituted 1,2,3,6-tetrahydropyridines” (Bioorg Med Chem, 2011).

Key:
[1] = molecular target: T1, Amine oxidase [flavin-containing] A (Homo sapiens, UniProt P21397); experiment: Inhibition of human recombinant MAOA expressed in insect cells assessed as oxidation of kynuramine substrate at 50 uM measured after additional substrate added after 90 mins incubation; conditions: 1.5 h
T1 sequence (P21397 whole entry): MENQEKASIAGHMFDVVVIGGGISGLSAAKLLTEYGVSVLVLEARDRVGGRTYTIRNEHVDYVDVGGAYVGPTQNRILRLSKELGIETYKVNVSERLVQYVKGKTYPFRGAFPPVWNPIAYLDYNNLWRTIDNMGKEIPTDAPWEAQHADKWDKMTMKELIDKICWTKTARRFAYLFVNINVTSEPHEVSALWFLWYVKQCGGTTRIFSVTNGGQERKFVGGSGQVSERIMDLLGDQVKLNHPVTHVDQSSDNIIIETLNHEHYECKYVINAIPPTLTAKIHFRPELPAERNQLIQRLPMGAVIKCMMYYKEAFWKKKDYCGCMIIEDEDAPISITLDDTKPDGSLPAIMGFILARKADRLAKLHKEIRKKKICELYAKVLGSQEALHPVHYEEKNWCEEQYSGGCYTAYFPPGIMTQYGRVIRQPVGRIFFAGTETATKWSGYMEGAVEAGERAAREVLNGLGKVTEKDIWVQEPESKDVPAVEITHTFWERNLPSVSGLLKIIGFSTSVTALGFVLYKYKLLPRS
Summary of the method: (§1)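 Recombinant human MAO-A incubated with kynuramine, with or without inhibitor. Product formation followed over time. A second equivalent of substrate (150 µM kynuramine) added at 90 min and fresh enzyme added at 120 min.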

Mus musculus [2] = experiment: Neurotoxicity in C57BL/6J mouse assessed as reduction of striatal tyrosine hydroxylase level at 12.5 mg/kg, sc after 72 hrs by ELISA; assay type: toxicity, organism-based; parameters: dose 12.5 mg/kg, route subcutaneous; conditions: in vivo
Summary of the method: (§2)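 Female C57BL/6J mice aged 3–4 months, single sc dose, 0.9% saline vehicle, killed 72 h post-dose. Striatum homogenised in hot 1% SDS. GFAP or TH measured by detergent-based sandwich ELISA.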

Mus musculus [3] = experiment: Neurotoxicity in C57BL/6J mouse assessed as increase of striatal GFAP level at 12.5 mg/kg, sc after 72 hrs by ELISA; assay type: toxicity, organism-based; parameters: dose 12.5 mg/kg, route subcutaneous; conditions: in vivo; summary of the method: as §2
[4] = molecular target: T1, Amine oxidase [flavin-containing] A; experiment: Inhibition of human recombinant MAOA expressed in insect cells assessed as oxidation of kynuramine substrate at 50 uM measured after additional enzyme added after 120 mins incubation; conditions: 2 h; summary of the method: as §1

With CN1CC=C(c2ccccc2)CC1 the “inhibition (INH)” value [1] was “Active”, the Activity (Mus musculus [2]) was “Toxic” and the Activity (Mus musculus [3]) was “Toxic”. The “inhibition (INH)” value [4] was “Active”.
